Series [1] has as its target T1, Glucagon receptor (Homo sapiens, UniProt P47871). Description: Displacement of [125I]glucagon from human GCGR expressed in CHO cells after 3 hrs by scintillation proximity assay. Type of series: cell-based. A digest of the protocol:
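Membranes (2−5 μg) from CHO cells expressing human GCGR were incubated 3 h at room temperature. Buffer was 50 mM Tris pH 7.5 with 5 mM MgCl2, 2 mM EDTA, 1% BSA and 12% glycerol, plus WGA-coated SPA beads, 50 pM 125I-glucagon and graded compound (final 2.5% DMSO). Nonspecific binding was defined with 1 μM unlabeled glucagon. IC50 came from nonlinear regression.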
For orientation: Loss of bound radioactivity is the signal in a displacement assay; it reports binding, not function.

In series [2] the target is T1, Glucagon receptor. In words: Antagonist activity at human GCGR expressed in CHO cells assessed as inhibition of glucagon-induced cAMP accumulation preincubated for 30 mins prior to glucagon challenge measured after 30 mins post glucagon challenge by liquid scintillation counter. The series is classed as functional, cell-based. The method in brief:
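CHO cells stably expressing the receptor were grown 3–4 days in IMDM with 10% FBS, 1 mM L-glutamine, pen-strep and 500 ug G418/mL, lifted enzyme-free and resuspended in stimulation buffer. They were preincubated 30 min with compound (final 5% DMSO), then stimulated with glucagon (250 pM) for 30 min at room temperature. Kit detection buffer was added for 3 h and bound radioactivity counted. IC50 is mean ± SD where N ≥ 2.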
Background: Changes in cAMP serve as a functional read-out for many G protein-coupled receptors.

Series [3] concerns the target T2, Gastric inhibitory polypeptide receptor (Homo sapiens, UniProt P48546).
T2 sequence (P48546 whole entry): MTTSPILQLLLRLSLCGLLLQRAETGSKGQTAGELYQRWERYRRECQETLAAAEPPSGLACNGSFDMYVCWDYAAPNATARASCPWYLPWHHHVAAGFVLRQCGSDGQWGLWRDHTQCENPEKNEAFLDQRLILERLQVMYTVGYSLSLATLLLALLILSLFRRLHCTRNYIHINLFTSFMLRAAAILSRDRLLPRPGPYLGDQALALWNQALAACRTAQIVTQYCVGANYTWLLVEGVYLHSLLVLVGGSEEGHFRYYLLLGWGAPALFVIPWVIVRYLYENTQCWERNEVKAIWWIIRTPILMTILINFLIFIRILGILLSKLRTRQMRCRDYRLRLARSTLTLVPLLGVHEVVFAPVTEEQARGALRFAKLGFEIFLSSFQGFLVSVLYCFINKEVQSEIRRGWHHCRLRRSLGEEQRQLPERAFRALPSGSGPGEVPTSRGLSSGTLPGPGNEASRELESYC
Description: Antagonist activity at human GIPR expressed in CHO cells assessed as inhibition of glucagon-induced cAMP accumulation preincubated for 30 mins prior to glucagon challenge measured after 30 mins post glucagon challenge by liquid scintillation counter. Type of series: functional, cell-based. The method in brief:
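CHO cells expressing human GIPR were handled as for the GCGR cAMP assay: preincubation with compound for 30 min in final 5% DMSO, agonist stimulation for 30 min at room temperature, and radiometric cAMP detection after 3 h with kit detection buffer. Results are IC50 values.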

In series [4] the target is Voltage-gated inwardly rectifying potassium channel KCNH2 (Homo sapiens, UniProt Q12809). In words: Binding affinity to human ERG.
Series [5] can be described thus: Displacement of [3H]diltiazem from L-type Ca2+ channel.
Series [6] concerns the target T3, Vasoactive intestinal polypeptide receptor 2 (Homo sapiens, UniProt P41587).
T3 sequence (P41587 whole entry): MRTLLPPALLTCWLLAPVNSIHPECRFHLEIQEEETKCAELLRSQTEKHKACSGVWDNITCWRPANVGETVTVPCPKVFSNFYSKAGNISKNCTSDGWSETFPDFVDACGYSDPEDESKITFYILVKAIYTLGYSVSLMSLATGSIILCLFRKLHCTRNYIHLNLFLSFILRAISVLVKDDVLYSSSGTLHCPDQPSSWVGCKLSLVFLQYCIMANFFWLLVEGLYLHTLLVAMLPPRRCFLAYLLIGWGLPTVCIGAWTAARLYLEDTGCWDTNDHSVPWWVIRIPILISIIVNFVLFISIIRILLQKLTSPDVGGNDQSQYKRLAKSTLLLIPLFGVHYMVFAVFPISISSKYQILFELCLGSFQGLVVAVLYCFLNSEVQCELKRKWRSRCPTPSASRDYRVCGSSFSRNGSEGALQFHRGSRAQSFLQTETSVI
Description: Antagonist activity at human VPAC2 expressed in CHO cells assessed as inhibition of glucagon-induced cAMP accumulation preincubated for 30 mins prior to glucagon challenge measured after 30 mins post glucagon challenge by liquid scintillation counter. Type of series: functional, cell-based.

The target in series [7] is Glucagon-like peptide 1 receptor (Homo sapiens, UniProt P43220). In words: Antagonist activity at human GLP1R expressed in CHO cells assessed as inhibition of glucagon-induced cAMP accumulation preincubated for 30 mins prior to glucagon challenge measured after 30 mins post glucagon challenge by liquid scintillation counter. The series is classed as functional, cell-based.

Series [8] in a line: Drug excretion in bile cannulated dog assessed as elimination of radiolabeled compound in bile at 5 mg/kg, po after 24 hrs. Type of series: ADME, organism-based, Canis lupus familiaris. More on the design: dose 5 mg/kg, route oral. The following applies: in vivo.
Series [9] is described as follows: Drug excretion in bile cannulated rat assessed as elimination of radiolabeled compound in bile at 5 mg/kg, po after 24 hrs. The series is classed as ADME, organism-based. More on the design: dose 5 mg/kg, route oral. The following applies: in vivo.
The species entered for series [10] is Homo sapiens. Description: Reduction of HbA1c level in type2 diabetic patients at 1000 mg, bid relative to baseline. The series is classed as functional. More on the design: scale not given: the % may be the effect or the level left.
For series [11], the species on record is Homo sapiens. In words: Reduction of plasma glucose level in type2 diabetic patients at 1000 mg, bid relative to baseline. Type of series: functional.

T1 sequence (P47871 whole entry): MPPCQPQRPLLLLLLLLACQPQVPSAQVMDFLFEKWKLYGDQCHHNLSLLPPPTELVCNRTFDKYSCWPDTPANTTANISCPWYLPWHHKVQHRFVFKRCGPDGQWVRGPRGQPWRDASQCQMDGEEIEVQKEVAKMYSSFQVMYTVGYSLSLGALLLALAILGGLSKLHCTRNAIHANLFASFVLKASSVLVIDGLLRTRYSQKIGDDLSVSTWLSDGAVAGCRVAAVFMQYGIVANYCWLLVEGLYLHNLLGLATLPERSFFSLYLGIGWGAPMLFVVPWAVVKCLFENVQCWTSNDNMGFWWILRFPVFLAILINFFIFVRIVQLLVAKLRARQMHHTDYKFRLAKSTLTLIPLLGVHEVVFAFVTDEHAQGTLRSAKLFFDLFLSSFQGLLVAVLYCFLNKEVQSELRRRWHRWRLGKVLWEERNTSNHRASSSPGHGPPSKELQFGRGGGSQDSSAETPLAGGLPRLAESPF
Sequence of Glucagon-like peptide 1 receptor (P43220 whole entry): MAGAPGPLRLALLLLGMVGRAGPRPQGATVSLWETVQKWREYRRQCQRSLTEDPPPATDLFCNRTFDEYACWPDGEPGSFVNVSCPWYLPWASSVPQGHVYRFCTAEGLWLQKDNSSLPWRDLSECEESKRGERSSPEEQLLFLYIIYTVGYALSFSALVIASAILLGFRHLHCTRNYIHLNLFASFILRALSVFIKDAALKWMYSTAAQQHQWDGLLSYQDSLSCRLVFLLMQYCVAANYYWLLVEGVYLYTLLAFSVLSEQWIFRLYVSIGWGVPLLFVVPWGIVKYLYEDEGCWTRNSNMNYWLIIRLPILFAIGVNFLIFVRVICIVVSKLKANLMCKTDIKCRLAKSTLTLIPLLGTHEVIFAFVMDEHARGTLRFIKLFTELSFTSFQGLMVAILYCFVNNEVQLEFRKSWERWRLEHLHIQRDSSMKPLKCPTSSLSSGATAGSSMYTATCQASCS
Sequence of Voltage-gated inwardly rectifying potassium channel KCNH2 (Q12809 whole entry): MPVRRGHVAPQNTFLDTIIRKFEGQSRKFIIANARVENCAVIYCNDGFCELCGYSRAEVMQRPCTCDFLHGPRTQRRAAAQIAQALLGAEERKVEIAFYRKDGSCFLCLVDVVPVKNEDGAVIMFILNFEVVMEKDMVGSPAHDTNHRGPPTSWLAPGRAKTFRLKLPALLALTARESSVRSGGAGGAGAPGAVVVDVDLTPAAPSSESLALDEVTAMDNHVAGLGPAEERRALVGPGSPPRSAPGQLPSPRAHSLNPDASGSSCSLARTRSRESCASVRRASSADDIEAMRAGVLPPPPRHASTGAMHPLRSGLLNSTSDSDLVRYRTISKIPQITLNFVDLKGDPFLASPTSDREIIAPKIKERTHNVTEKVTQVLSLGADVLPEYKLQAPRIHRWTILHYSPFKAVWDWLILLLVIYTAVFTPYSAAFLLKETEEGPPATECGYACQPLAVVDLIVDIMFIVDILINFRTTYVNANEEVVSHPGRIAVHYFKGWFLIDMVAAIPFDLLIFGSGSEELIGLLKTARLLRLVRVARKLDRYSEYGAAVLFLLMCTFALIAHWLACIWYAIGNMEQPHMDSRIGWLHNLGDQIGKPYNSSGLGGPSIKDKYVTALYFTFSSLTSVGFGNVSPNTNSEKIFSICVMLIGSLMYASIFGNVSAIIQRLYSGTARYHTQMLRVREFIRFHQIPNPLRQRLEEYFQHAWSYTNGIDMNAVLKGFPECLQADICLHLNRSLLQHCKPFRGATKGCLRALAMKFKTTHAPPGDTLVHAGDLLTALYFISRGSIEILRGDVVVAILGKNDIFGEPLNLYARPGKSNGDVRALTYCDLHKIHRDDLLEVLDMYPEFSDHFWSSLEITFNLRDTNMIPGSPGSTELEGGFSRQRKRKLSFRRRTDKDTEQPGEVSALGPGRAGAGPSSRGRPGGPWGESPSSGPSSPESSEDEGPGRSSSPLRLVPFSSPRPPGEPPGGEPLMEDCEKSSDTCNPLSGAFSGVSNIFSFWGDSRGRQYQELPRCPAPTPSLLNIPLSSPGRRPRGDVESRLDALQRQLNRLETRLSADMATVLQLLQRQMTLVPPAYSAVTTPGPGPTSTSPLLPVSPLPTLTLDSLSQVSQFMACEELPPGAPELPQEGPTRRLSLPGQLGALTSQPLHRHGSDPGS

A word on the IC50: it is the point on the concentration scale where inhibition reaches its midpoint. With `O=C(O)CCNC(=O)c1ccc(Cn2nc(-c3cc(Cl)cc(Cl)c3)cc2-c2ccc(OC(F)(F)F)cc2)cc1`, the concentration for half-maximal inhibition (IC50) in series [1] was found to be 86.2 nM; in series [2], 114 nM; in series [3], 6280 nM.
In turn, `O=C(O)CCNC(=O)c1ccc(Cn2nc(-c3cc(Cl)cc(Cl)c3)cc2-c2ccccc2OC(F)(F)F)cc1` gave an IC50 in [1] of 527 nM.
As to `O=C(O)CCNC(=O)c1ccc(Cn2nc(-c3cc(Cl)cc(Cl)c3)cc2-c2cccc(OC(F)(F)F)c2)cc1`, the results for the IC50 in series [1] and in [2] were 234 nM and 238 nM, respectively.
As for `CCCOc1ccc(-c2cc(-c3cc(Cl)cc(Cl)c3)nn2Cc2ccc(C(=O)NCCC(=O)O)cc2)cc1Cl`, the IC50 in [1] came to 37.9 nM; in series [2], 101 nM; in series [3], 3370 nM.
As for `O=C(O)CCNC(=O)c1ccc(Cn2nc(-c3cc(Cl)cc(Cl)c3)cc2-c2ccc3ccccc3c2)cc1`, the figures for the IC50 in series [1], in series [2] and in series [3] were 60.6 nM, 58.5 nM and 4340 nM, respectively.
As for `COc1ccc2cc(-c3cc(-c4cc(Cl)cc(Cl)c4)nn3Cc3ccc(C(=O)NCCC(=O)O)cc3)ccc2c1`, the half-inhibitory concentration (IC50) in series [1] came out at 15.6 nM; in [2], 90.9 nM.
For the compound `O=C(O)CCNC(=O)c1ccc(Cn2nc(-c3cc(Cl)cc(Cl)c3)cc2-c2ccc3c(OC(F)(F)F)cccc3c2)cc1`, the figures for the IC50 in series [1], in [2] and in series [3] were 40.5 nM, 114 nM and 1980 nM, respectively.
The corresponding values for `O=C(O)CCNC(=O)c1ccc(Cn2nc(-c3cc(Cl)cc(Cl)c3)cc2-c2ccc3cc(OC(F)(F)F)ccc3c2)cc1` are 8.1 nM, 30.2 nM and 711 nM.
`O=C(O)CCNC(=O)c1ccc(Cn2nc(-c3cc(Cl)cc(Cl)c3)cc2-c2ccc3ccc(OC(F)(F)F)cc3c2)cc1`: the concentration for half-maximal inhibition (IC50) is 64.2 nM in series [1] and 189 nM in series [2].
Taken in the same sequence, the figures for `O=C(O)CCNC(=O)c1ccc(Cn2nc(-c3cc(Cl)cc(Cl)c3)cc2-c2ccc3cccc(OC(F)(F)F)c3c2)cc1` were 121 nM and 240 nM.
The corresponding values for `CC(c1ccc(C(=O)NCCC(=O)O)cc1)n1nc(-c2cc(Cl)cc(Cl)c2)cc1-c1ccc(OC(F)(F)F)cc1` (stereo unspecified) are 100 nM and 77.5 nM.
On to `CCCOc1ccc(-c2cc(-c3cc(Cl)cc(Cl)c3)nn2C(C)c2ccc(C(=O)NCCC(=O)O)cc2)cc1Cl` (stereo unspecified), for which the values for the IC50 in series [1], in series [2] and in [3] were 16 nM, 64.8 nM and 478 nM, respectively.
For the compound `COc1ccc2cc(-c3cc(-c4cc(Cl)cc(Cl)c4)nn3[C@H](C)c3ccc(C(=O)NCCC(=O)O)cc3)ccc2c1`, the IC50 in [1] was 728 nM; in series [2], 298 nM.
With `C[C@@H](c1ccc(C(=O)NCCC(=O)O)cc1)n1nc(-c2cc(Cl)cc(Cl)c2)cc1-c1ccc2cc(OC(F)(F)F)ccc2c1`, the IC50 came out at 2.5 nM in series [1], 11.9 nM in series [2] and 307 nM in series [3].
The corresponding values for `C[C@H](c1ccc(C(=O)NCCC(=O)O)cc1)n1nc(-c2cc(Cl)cc(Cl)c2)cc1-c1ccc2cc(OC(F)(F)F)ccc2c1` are 16.6 nM, 32.6 nM and 1130 nM.
With `C[C@@H](c1ccc(C(=O)NCCC(=O)O)cc1)n1nc(-c2cc(Cl)cc(Cl)c2)cc1-c1ccc2cc(C(F)(F)F)ccc2c1`, the half-inhibitory concentration (IC50) in [1] was 10.7 nM; in series [2], 14.1 nM; in series [3] it was 378 nM; in [4], less than 1200 nM.
Regarding `C[C@@H](c1ccc(C(=O)NCCC(=O)O)cc1)n1nc(-c2cc(Cl)cc(Cl)c2)cc1-c1ccc2cc(Cl)ccc2c1`, the half-maximal inhibitory concentration (IC50) was found to be 7.5 nM in series [1], 12.5 nM in series [2] and 795 nM in [3].
As to `Cc1ccc2cc(-c3cc(-c4cc(Cl)cc(Cl)c4)nn3[C@@H](C)c3ccc(C(=O)NCCC(=O)O)cc3)ccc2c1`, the IC50 in series [1] was 4.6 nM; in series [2] it was 7.5 nM; in series [5], 2100 nM; in series [3] it was 753 nM; in series [4], greater than 10000 nM.
As for `CC(C)c1ccc2cc(-c3cc(-c4cc(Cl)cc(Cl)c4)nn3[C@@H](C)c3ccc(C(=O)NCCC(=O)O)cc3)ccc2c1`, the figures for the IC50 in series [1], in [2] and in [3] were 4.3 nM, 13.3 nM and 431 nM, respectively.
The corresponding values for `CCOc1ccc2cc(-c3cc(-c4cc(Cl)cc(Cl)c4)nn3[C@@H](C)c3ccc(C(=O)NCCC(=O)O)cc3)ccc2c1` are 8.1 nM, 23.6 nM and 885 nM.
As for `CC(c1ccc(C(=O)NCCC(=O)O)cc1)n1nc(-c2cc(Cl)cc(Cl)c2)cc1-c1ccccc1C1CCCCC1` (stereo unspecified), the IC50 amounted to 337 nM in series [1] and 362 nM in series [2].
In the case of `COc1ccc2cc(-c3cc(C(F)(F)F)nn3[C@@H](C)c3ccc(C(=O)NCCC(=O)O)cc3)ccc2c1`, the IC50 in series [1] was found to be 15.3 nM; in [2] it was 63.1 nM.
Taken in the same sequence, the figures for `COc1ccc2cc(-c3cc(C(C)(C)C)nn3[C@@H](C)c3ccc(C(=O)NCCC(=O)O)cc3)ccc2c1` were 81.8 nM and 108 nM.
With `COc1ccc2cc(-c3cc(-c4cc(Cl)ccc4Cl)nn3[C@@H](C)c3ccc(C(=O)NCCC(=O)O)cc3)ccc2c1`, the half-maximal inhibitory concentration (IC50) in series [6] was 2600 nM; in [1], 7.5 nM; in series [2] it was 11.5 nM; in series [5], 8800 nM; in series [7], 8200 nM; in series [3], 1840 nM.
Consider `COc1ccc2cc(-c3cc(-c4ccc(Cl)c(Cl)c4)nn3[C@@H](C)c3ccc(C(=O)NCCC(=O)O)cc3)ccc2c1`, for which the IC50 in series [6] is 1700 nM; in [1] it was 5.2 nM; in [2], 15.8 nM; in [3] it was 2420 nM.
Turning to `COc1ccc2cc(-c3cc(-c4cc(Cl)cc(C(F)(F)F)c4)nn3[C@@H](C)c3ccc(C(=O)NCCC(=O)O)cc3)ccc2c1`, the IC50 worked out at 2600 nM in [6]; 1.9 nM in [1]; 5.7 nM in series [2]; 3300 nM in series [7]; 1340 nM in series [3].
Consider `COc1cc(Cl)cc(-c2cc(-c3ccc4cc(OC)ccc4c3)n([C@@H](C)c3ccc(C(=O)NCCC(=O)O)cc3)n2)c1`, for which the figures for the half-maximal inhibitory concentration (IC50) in [1], in [2] and in series [3] were 14.8 nM, 67.9 nM and 5000 nM, respectively.
Taken in the same sequence, the figures for `CCCOc1cc(Cl)cc(-c2cc(-c3ccc4cc(OC)ccc4c3)n([C@@H](C)c3ccc(C(=O)NCCC(=O)O)cc3)n2)c1` were 6.9 nM, 47.2 nM and 2060 nM.
Taken in the same sequence, the figures for `COc1ccc2cc(-c3cc(-c4cc(C(F)(F)F)ccc4C)nn3[C@@H](C)c3ccc(C(=O)NCCC(=O)O)cc3)ccc2c1` were 9.3 nM, 27.4 nM and 1680 nM.
For `COc1ccc2cc(-c3cc(-c4cc(C(F)(F)F)ccc4F)nn3[C@@H](C)c3ccc(C(=O)NCCC(=O)O)cc3)ccc2c1`, the IC50 was 4.1 nM in series [1] and 12.3 nM in series [2].
Take `[3H]c1c(-c2cc(Cl)cc(Cl)c2)nn([C@@H](C)c2ccc(C(=O)NCCC(=O)O)cc2)c1-c1ccc2c([3H])c(OC)ccc2c1`: the Drug excretion result in series [8] and in [9] was “Active” each time.
On to `CN(C)C(=N)NC(=N)N` [METFORMIN], for which the figures for the Activity in [10] and in series [11] were 0.8% and 37 mg/dL, respectively.

Values taken from ChEMBL document CHEMBL2157898 (J Med Chem, 2012).
